According to ChEMBL document CHEMBL4842360, “Discovery of a Bicyclic Peptidyl Pan-Ras Inhibitor” (J Med Chem, 2021):
The source made the active and inactive calls. The rule behind the calls is not given here. Numbered stars: 1 amine (or outer) side, 2 acyl side, 3 side chain; on linkers, the order of the positions; unused ones are H or OH. Bridge positions count the residues as written; N and C are the ends. Square brackets hold non-standard residues; d marks the D form. Peptide text beside a SMILES is read from it. Trimesoyl = O=C(c1cc(C(=O)[*:2])cc(C(=O)[*:3])c1)[*:1]; d2Nal = N[C@H](Cc1ccc2ccccc2c1)C(=O)O; Phg = N[C@H](C(=O)O)c1ccccc1; Orn = NCCC[C@H](N)C(=O)O; Dap = NC[C@H](N)C(=O)O

How the values were obtained:
Albumin = Albumin (Bos taurus, UniProt P02769); test: Binding affinity to bovine serum albumin; format: ADME
Chain of Albumin (P02769 whole entry): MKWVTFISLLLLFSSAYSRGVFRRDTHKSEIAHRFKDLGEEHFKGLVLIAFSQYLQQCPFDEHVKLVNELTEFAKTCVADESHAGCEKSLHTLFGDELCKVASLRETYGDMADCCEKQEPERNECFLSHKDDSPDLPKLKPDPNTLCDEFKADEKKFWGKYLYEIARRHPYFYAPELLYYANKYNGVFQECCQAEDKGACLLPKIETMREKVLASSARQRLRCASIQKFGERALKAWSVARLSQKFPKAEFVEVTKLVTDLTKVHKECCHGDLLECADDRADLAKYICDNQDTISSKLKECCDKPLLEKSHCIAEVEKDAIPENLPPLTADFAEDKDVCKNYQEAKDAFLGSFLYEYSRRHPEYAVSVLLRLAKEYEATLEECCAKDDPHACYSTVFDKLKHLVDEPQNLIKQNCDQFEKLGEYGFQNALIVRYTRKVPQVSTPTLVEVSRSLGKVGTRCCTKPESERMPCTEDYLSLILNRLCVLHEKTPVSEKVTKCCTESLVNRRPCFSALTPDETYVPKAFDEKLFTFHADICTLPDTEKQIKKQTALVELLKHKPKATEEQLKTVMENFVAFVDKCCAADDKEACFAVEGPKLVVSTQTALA
In short: (§1)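 Fluorescein-labeled peptide (100 nM) incubated 1 h at RT with varying concentrations of control protein (BSA, GST-RBD, PNP, PTP1B or MDM2). KD derived from fluorescence polarization titration curves.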

Homo sapiens = organism: Homo sapiens; test: Binding affinity to glutathione-S-transferase (unknown origin); in short: as §1
[1] = target: T1, Purine nucleoside phosphorylase (Homo sapiens) (UniProt P00491); test: Binding affinity to purine nucleoside phosphorylase (unknown origin); in short: as §1
T1 sequence (whole entry): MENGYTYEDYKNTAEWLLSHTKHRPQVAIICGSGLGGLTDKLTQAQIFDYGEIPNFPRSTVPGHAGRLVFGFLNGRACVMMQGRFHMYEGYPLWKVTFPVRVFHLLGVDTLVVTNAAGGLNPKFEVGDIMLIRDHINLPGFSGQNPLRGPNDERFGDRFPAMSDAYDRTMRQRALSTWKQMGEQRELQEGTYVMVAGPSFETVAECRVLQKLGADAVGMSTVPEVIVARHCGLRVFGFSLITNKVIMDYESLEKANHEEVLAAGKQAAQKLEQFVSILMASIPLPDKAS

[2] = target: T2, Tyrosine-protein phosphatase non-receptor type 1 (Homo sapiens) (UniProt P18031); test: Binding affinity to PTP1B (unknown origin); in short: as §1
T2 sequence (whole entry): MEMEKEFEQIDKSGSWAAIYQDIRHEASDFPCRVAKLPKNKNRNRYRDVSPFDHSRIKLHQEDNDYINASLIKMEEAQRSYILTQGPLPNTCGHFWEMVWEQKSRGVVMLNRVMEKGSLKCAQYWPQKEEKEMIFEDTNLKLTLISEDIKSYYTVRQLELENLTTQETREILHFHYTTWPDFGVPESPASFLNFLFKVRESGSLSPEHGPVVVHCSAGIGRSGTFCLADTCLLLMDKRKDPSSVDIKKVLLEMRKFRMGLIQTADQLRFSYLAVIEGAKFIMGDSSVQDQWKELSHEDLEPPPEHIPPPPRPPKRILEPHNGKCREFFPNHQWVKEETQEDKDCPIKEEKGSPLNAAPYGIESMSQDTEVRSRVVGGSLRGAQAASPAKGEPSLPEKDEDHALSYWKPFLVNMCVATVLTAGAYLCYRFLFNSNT

[3] = target: E3 ubiquitin-protein ligase Mdm2 (Homo sapiens) (UniProt Q00987); test: Binding affinity to MDM2 (unknown origin); in short: as §1
Chain of E3 ubiquitin-protein ligase Mdm2 (Homo sapiens) (Q00987 whole entry, looked up): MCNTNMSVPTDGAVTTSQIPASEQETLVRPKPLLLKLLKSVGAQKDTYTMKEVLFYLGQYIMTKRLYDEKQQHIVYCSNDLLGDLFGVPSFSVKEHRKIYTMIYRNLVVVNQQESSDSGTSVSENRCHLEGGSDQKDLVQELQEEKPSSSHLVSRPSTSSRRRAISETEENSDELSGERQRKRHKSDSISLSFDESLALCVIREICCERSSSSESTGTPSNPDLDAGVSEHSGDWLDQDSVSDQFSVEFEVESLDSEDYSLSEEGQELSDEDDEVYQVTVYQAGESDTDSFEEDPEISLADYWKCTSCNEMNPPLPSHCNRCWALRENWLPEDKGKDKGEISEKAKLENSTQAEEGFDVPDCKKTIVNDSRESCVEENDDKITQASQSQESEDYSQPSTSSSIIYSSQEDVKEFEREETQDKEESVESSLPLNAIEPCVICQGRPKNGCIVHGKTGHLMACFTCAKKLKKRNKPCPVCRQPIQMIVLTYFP

[4] = Drug distribution in human HeLa cells assessed as diffuse fluorescence throughout the entire cell volume at 5 uM incubated for 2 hrs by live-cell confocal microscopy; format: ADME, cell-based
In short: (§2)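 HeLa, H358 or A549 cells treated with 5 μM fluorescein-labeled peptide for 2 h, then imaged by live-cell confocal microscopy for intracellular fluorescence pattern.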

[5] = Drug distribution in human NCI-H358 cells assessed as fluorescent puncta in cytoplasmic region at 5 uM incubated for 2 hrs by live-cell confocal microscopy; format: ADME, cell-based; details: nci-h358, 2 h; in short: as §2
[6] = Drug distribution in human NCI-H358 cells assessed as accumulation in plasma membrane at 5 uM incubated for 2 hrs by live-cell confocal microscopy; format: ADME, cell membranes; details: nci-h358, 2 h; in short: as §2
A549 [7] = test: Antiproliferative activity against human A549 cells harboring KRAS G12S mutant incubated for 96 hrs by CellTiter-Glo2 assay; format: functional, cell-based; details: A549, 96 h
In short: (§3)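 Cells plated at 5,000/well, grown overnight, then exposed to serially diluted peptide (0–40 μM) in medium with 10% FBS for 96 h at 37 °C, 5% CO2. Viability read by CellTiter-Glo 2.0 luminescence after 15 min at RT.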

[8] = Antiproliferative activity against human NCI-H1915 cells harboring HRas Q61L mutant incubated for 96 hrs by CellTiter-Glo2 assay; format: functional, cell-based; details: NCI-H1915, Lung; in short: as §3
HEK-293T = test: Cytotoxicity against HEK293T cells incubated for 96 hrs by CellTiter-Glo2 assay; format: cell-based; details: Homo sapiens; in short: as §3
NCI-H358 [9] = test: Induction of apoptosis in human NCI-H358 cells assessed as late apoptotic cells at 1 uM incubated for 24 hrs by Alexa Fluor 488 annexin V/propidium iodide staining based assay (reference value: […]); format: functional
NCI-H358 [10] = test: Induction of apoptosis in human NCI-H358 cells assessed as necrotic cells at 1 uM incubated for 24 hrs by Alexa Fluor 488 annexin V/propidium iodide staining based assay (reference value: 0.699%); format: functional
NCI-H358 [11] = test: Induction of apoptosis in human NCI-H358 cells assessed as early apoptotic cells at 5 uM incubated for 24 hrs by Alexa Fluor 488 annexin V/propidium iodide staining based assay (reference value: 3.05%); format: functional
NCI-H358 [12] = test: Induction of apoptosis in human NCI-H358 cells assessed as late apoptotic cells at 5 uM incubated for 24 hrs by Alexa Fluor 488 annexin V/propidium iodide staining based assay (reference value: […]); format: functional
NCI-H358 [13] = test: Induction of apoptosis in human NCI-H358 cells assessed as necrotic cells at 5 uM incubated for 24 hrs by Alexa Fluor 488 annexin V/propidium iodide staining based assay (reference value: 0.699%); format: functional
NCI-H358 [14] = test: Induction of apoptosis in human NCI-H358 cells assessed as early apoptotic cells at 10 uM incubated for 24 hrs by Alexa Fluor 488 annexin V/propidium iodide staining based assay (reference value: 3.05%); format: functional
NCI-H358 [15] = test: Induction of apoptosis in human NCI-H358 cells assessed as late apoptotic cells at 10 uM incubated for 24 hrs by Alexa Fluor 488 annexin V/propidium iodide staining based assay (reference value: […]); format: functional
NCI-H358 [16] = test: Induction of apoptosis in human NCI-H358 cells assessed as necrotic cells at 10 uM incubated for 24 hrs by Alexa Fluor 488 annexin V/propidium iodide staining based assay (reference value: 0.699%); format: functional
NCI-H358 [17] = test: Induction of membrane disruption in human H358 cells assessed as LDH release up to 20 uM incubated for 45 mins by absorbance method; format: functional, cell-based; details: dose microM <=20, time […]
A549 [18] = test: Antitumor activity against human A549 cells xenografted in mouse assessed as average tumor volume at 1 mg/kg, iv administered for 9 days measured every other day (reference value: 100 mm3); format: functional; details: time 9 day
In short: (§4)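 Nude mice given ~1.5 million A549 cells subcutaneously. Once tumors reached ~40 mm3, groups of n = 6 received peptide at 1 or 5 mg/kg/day or PBS vehicle by tail-vein injection for 9 days. Tumor volume was tracked, and tumors were weighed at harvest.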

A549 [19] = test: Antitumor activity against human A549 cells xenografted in mouse assessed as average tumor volume at 5 mg/kg, iv administered for 9 days measured every other day (reference value: 100 mm3); format: functional; details: time 9 day; in short: as §4
A549 [20] = test: Antitumor activity against human A549 cells xenografted in mouse assessed as reduction in tumor growth at 5 mg/kg, iv administered for 9 days measured every other day; format: functional; design: scale not given: the % may be the effect or the level left; details: time 9 day; in short: as §4
A549 [21] = test: Antitumor activity against human A549 cells xenografted in mouse assessed as reduction in ERK phosphorylation at 1 to 5 mg/kg, iv administered for 9 days measured every other day by immunohistochemical staining method; format: functional, organism-based; details: dose 1-5 mg/kg, time 9.0 day
DLD-1 = test: Antiproliferative activity against human DLD-1 cells harboring KRAS G13D mutant incubated for 96 hrs by CellTiter-Glo2 assay; format: functional, cell-based; details: DLD-1, 96 h; in short: as §3

- Kd (Albumin): 57 µM
- Activity (Homo sapiens): inactive
- Activity [1]: inactive
- Activity [2]: inactive
- Activity [3]: inactive
- Drug uptake [4]: Active
- Drug uptake [5]: Active
- Drug uptake [6]: Active
- EC50 (A549 [7]): 0.5 µM
- EC50 (DLD-1): 4.9 µM
Compound: C[C@@H](NC(=O)[C@H](Cc1ccccc1)NC(=O)[C@@H](CCCNC(=N)N)NC(=O)[C@H](CCCN)NC(=O)[C@@H]1CNC(=O)c2cc3cc(c2)C(=O)N[C@H](Cc2ccc4ccccc4c2)C(=O)N[C@@H](CO)C(=O)N[C@@H](CC(N)=O)C(=O)N[C@H](Cc2ccc4ccccc4c2)C(=O)N[C@@H](c2ccccc2)C(=O)N[C@@H](CCCCNC3=O)C(=O)N[C@H](Cc2ccccc2)C(=O)N[C@@H](CCC(N)=O)C(=O)N[C@H](CCCNC(=N)N)C(=O)N[C@@H](CCCNC(=N)N)C(=O)N1)C(N)=O ([d2Nal]SN[d2Nal][Phg]K[dF]Q[dR]R[Dap][Orn][dR]F[dA]-NH2; linker N-6-11 via Trimesoyl)
- EC50 [8]: 6.8 µM
- EC50 (HEK-293T): ≥ 20 µM
- Activity (NCI-H358 [9]): 8.91%
- Activity (NCI-H358 [10]): 0.226%
- Activity (NCI-H358 [11]): 14.7%
- Activity (NCI-H358 [12]): 29.1%
- Activity (NCI-H358 [13]): 1.14%
- Activity (NCI-H358 [14]): 4.11%
- Activity (NCI-H358 [15]): 80%
- Activity (NCI-H358 [16]): 0.493%
- Activity (NCI-H358 [17]): inactive
- Activity (A549 [18]): 50 mm3
- Activity (A549 [19]): 35 mm3
- Activity (A549 [20]): 100%
- Activity (A549 [21]): Active
